Calls of active or inactive are those of the source. No cut-off for these calls is given here.
How the values were obtained:
Ovis aries = organism: Ovis aries; experiment: Inhibition of sheep brain tubulin polymerization at 10 uM
Method in brief: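 Microtubule protein from sheep brain, purified by two assembly/disassembly cycles (37 °C/0 °C), in 100 mM MES pH 6.6, 1 mM EGTA, 0.5 mM MgCl₂. Compounds in DMSO were tested at a single concentration, with incubation at 37 °C for 10 min and then 0 °C for 5 min before measuring assembly rate, following a modified Guénard protocol.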

[1] = Inhibition of sheep brain tubulin polymerization; parameters: species or system Ovis aries

tubulin polymerization inhibition call (active/not active) (Ovis aries): Active
IC50 [1]: 7.9 µM
SMILES: COc1ccc(C(=O)c2cc(OC)c(OC)c(OC)c2)cc1O [PHENSTATIN]

— ChEMBL document CHEMBL1828575, “Design, synthesis and antiproliferative activities of biarylolefins based on polyhydroxylated and carbohydrate scaffolds” (Eur J Med Chem, 2011)
